For one compound, IC50 results are on record in ChEMBL document CHEMBL1250490, “Synthesis, characterization, antiamoebic activity and cytotoxicity of novel series of pyrazoline derivatives bearing quinoline tail” (Eur J Med Chem, 2010).

This test deals with MCF7. Briefly: Cytotoxicity against human MCF7 cells after 48 hrs by MTT assay. Conditions: MCF7, 48 h. In kind it is cell-based. The method in brief:
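MCF-7 cells were kept as monolayers in DMEM with 10% fetal calf serum and penicillin. They were plated at 1.2×10⁴ cells/well and grown 48 h before dosing. Compounds were dissolved as 20% DMSO stocks and diluted in complete medium. After 48 h exposure, MTT was added for 4 h at 37 °C and dissolved in DMSO. Absorbance was read at 570 nm (reference 655 nm); viability is relative to untreated cells. Triplicate, repeated thrice.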
In general terms: Tetrazolium assays rely on reduction of a dye to a coloured formazan, in cell work by metabolically active cells.

Consider `Cc1ncc([N+](=O)[O-])n1CCO` [METRONIDAZOLE], for which the IC50 (usually the point on the concentration scale where inhibition reaches its midpoint) was over 100 µM.
